ChEMBL document CHEMBL1799921, “3-(1,3,4-Thiadiazole-2-yl)quinoline derivatives: synthesis, characterization and anti-microbial activity” (Eur J Med Chem, 2011)
Converted amounts (≈) assume the structure as drawn.

Assays:
Salmonella typhimurium [1] = test: Antibacterial activity against Salmonella Typhimurium after 18 hrs by macro-dilution test; type: functional, Salmonella enterica subsp. enterica serovar Typhimurium; settings: Salmonella enterica
Outline: (§1)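 Tube macro-dilution. Compounds in DMSO serially diluted to final […]. 24 h old inoculum added to each tube. Standard inoculum […]. Incubated 18 h at 37 °C. MIC is the lowest concentration with no visible growth, read visually. DMSO negative and amoxicillin positive controls.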

Escherichia coli [2] = test: Antibacterial activity against Escherichia coli after 18 hrs by macro-dilution test; type: functional; outline: as §1
Streptococcus pyogenes [3] = test: Antibacterial activity against Streptococcus pyogenes after 18 hrs by macro-dilution test; type: functional; outline: as §1
Streptococcus pyogenes [4] = test: Antibacterial activity against Streptococcus pyogenes measured at MIC after 18 hrs by halo zone test; type: functional
Outline: (§2)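 Disk diffusion. Strains subcultured 18 h at 37 °C in BHI, then suspended in saline by McFarland to about 10⁵ CFU/mL. Suspension mixed 1:1 with antibiotic agar at 40 °C and plated. 6.0 mm paper disks loaded with dilutions from a DMSO stock (1 mg per 100 of DMSO). Incubated 18 h at 36 °C. Inhibition zone (mm) measured at the MIC. Amoxicillin and DMSO disks as controls.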

Salmonella typhimurium [5] = test: Antibacterial activity against Salmonella Typhimurium measured at MIC after 18 hrs by halo zone test; type: functional, Salmonella enterica subsp. enterica serovar Typhimurium; outline: as §2
Staphylococcus aureus [6] = test: Antibacterial activity against Staphylococcus aureus after 18 hrs by macro-dilution test; type: functional; outline: as §1
Escherichia coli [7] = test: Antibacterial activity against Escherichia coli measured at MIC after 18 hrs by halo zone test; type: functional; outline: as §2
Staphylococcus aureus [8] = test: Antibacterial activity against Staphylococcus aureus measured at MIC after 18 hrs by halo zone test; type: functional; outline: as §2

Row | Compound | MIC (Salmonella typhimurium [1]) | MIC (Escherichia coli [2]) | MIC (Streptococcus pyogenes [3]) | inhibition zone (IZ) (Streptococcus pyogenes [4]) | inhibition zone (IZ) (Salmonella typhimurium [5]) | MIC (Staphylococcus aureus [6]) | inhibition zone (IZ) (Escherichia coli [7]) | inhibition zone (IZ) (Staphylococcus aureus [8])
1 | S=C(N/N=C/c1cc2cccc(Cl)c2nc1Cl)NC1CCCCCCC1 | 256 µg/mL (≈ 625 µM) | 128 µg/mL (≈ 313 µM) | 256 µg/mL (≈ 625 µM) | 17.54 mm | 17.54 mm | 256 µg/mL (≈ 625 µM) | 17.62 mm | 
2 | Fc1ccc(F)c(NC(=S)N/N=C/c2cc3ccccc3nc2Cl)c1 | 32 µg/mL (≈ 84.9 µM) | 64 µg/mL (≈ 170 µM) | 64 µg/mL (≈ 170 µM) | 14.07 mm | 11.56 mm | 32 µg/mL (≈ 84.9 µM) | 10.13 mm | 16.75 mm
3 | Cc1ccc(NC(=S)N/N=C/c2cc3ccccc3nc2Cl)cc1 | 64 µg/mL (≈ 180 µM) | 64 µg/mL (≈ 180 µM) | 32 µg/mL (≈ 90.2 µM) | 17.43 mm | 18.02 mm | 32 µg/mL (≈ 90.2 µM) | 16.65 mm | 17.93 mm
4 | O=[N+]([O-])c1ccc(NC(=S)N/N=C/c2cc3ccccc3nc2Cl)cc1 | 256 µg/mL (≈ 663 µM) | 32 µg/mL (≈ 82.9 µM) | 64 µg/mL (≈ 166 µM) | 12.25 mm |  | 64 µg/mL (≈ 166 µM) | 13.27 mm | 13.46 mm
5 | Cc1cccc2cc(/C=N/NC(N)=S)c(Cl)nc12 | 256 µg/mL (≈ 918 µM) | 256 µg/mL (≈ 918 µM) | 128 µg/mL (≈ 459 µM) | 17.1 mm | 18.02 mm | 64 µg/mL (≈ 230 µM) |  | 12.76 mm
6 | Cc1cccc2cc(/C=N/NC(=S)NC3CCCC3)c(Cl)nc12 | 256 µg/mL (≈ 738 µM) | 256 µg/mL (≈ 738 µM) | 256 µg/mL (≈ 738 µM) | 18.71 mm | 17.44 mm | 256 µg/mL (≈ 738 µM) | 16.97 mm | 20.04 mm
7 | Cc1cccc2cc(/C=N/NC(=S)NC3CCCCC3)c(Cl)nc12 | 256 µg/mL (≈ 709 µM) | 128 µg/mL (≈ 355 µM) | 256 µg/mL (≈ 709 µM) | 11.08 mm | 15.66 mm | 128 µg/mL (≈ 355 µM) | 21.27 mm | 12.75 mm
8 | Cc1cccc2cc(/C=N/NC(=S)NC3CCCCCCC3)c(Cl)nc12 | 128 µg/mL (≈ 329 µM) | 256 µg/mL (≈ 658 µM) | 128 µg/mL (≈ 329 µM) | 14.45 mm | 22.51 mm | 256 µg/mL (≈ 658 µM) | 16.61 mm | 15.78 mm
9 | Cc1ccccc1NC(=S)N/N=C/c1cc2cccc(C)c2nc1Cl | 32 µg/mL (≈ 86.7 µM) | 64 µg/mL (≈ 173 µM) | 64 µg/mL (≈ 173 µM) | 18.81 mm | 13.94 mm | 32 µg/mL (≈ 86.7 µM) | 15.17 mm | 14.8 mm
10 | Cc1ccc(NC(=S)N/N=C/c2cc3cccc(C)c3nc2Cl)cc1 | 32 µg/mL (≈ 86.7 µM) | 64 µg/mL (≈ 173 µM) | 64 µg/mL (≈ 173 µM) | 17.65 mm | 17.18 mm | 32 µg/mL (≈ 86.7 µM) | 18.67 mm | 19.24 mm
11 | Cc1cccc2cc(/C=N/NC(=S)Nc3ccc([N+](=O)[O-])cc3)c(Cl)nc12 | 64 µg/mL (≈ 160 µM) | 32 µg/mL (≈ 80 µM) | 32 µg/mL (≈ 80 µM) | 13.27 mm | 14.23 mm | 64 µg/mL (≈ 160 µM) | 17.48 mm | 17.31 mm
12 | CC(=O)NC1=NN(C(C)=O)C(c2cc3cccc(Cl)c3nc2Cl)S1 (stereo not given) | 64 µg/mL (≈ 167 µM) | 64 µg/mL (≈ 167 µM) | 64 µg/mL (≈ 167 µM) | 19.91 mm | 17.27 mm | 64 µg/mL (≈ 167 µM) | 16.72 mm | 18.13 mm
13 | CC(=O)N1N=C(N(C(C)=O)C2CCCC2)SC1c1cc2cccc(Cl)c2nc1Cl (stereo not given) | 128 µg/mL (≈ 284 µM) | 128 µg/mL (≈ 284 µM) | 64 µg/mL (≈ 142 µM) | 14.15 mm | 15.17 mm | 64 µg/mL (≈ 142 µM) | 18.18 mm | 18.03 mm
14 | CC(=O)N1N=C(N(C(C)=O)C2CCCCC2)SC1c1cc2cccc(Cl)c2nc1Cl (stereo not given) | 256 µg/mL (≈ 550 µM) | 128 µg/mL (≈ 275 µM) | 128 µg/mL (≈ 275 µM) | 17.73 mm | 16.72 mm | 64 µg/mL (≈ 138 µM) | 15.23 mm | 17.39 mm
15 | CC(=O)N1N=C(N(C(C)=O)C2CCCCCCC2)SC1c1cc2cccc(Cl)c2nc1Cl (stereo not given) | 64 µg/mL (≈ 130 µM) | 64 µg/mL (≈ 130 µM) | 128 µg/mL (≈ 259 µM) | 17.94 mm | 18.54 mm | 64 µg/mL (≈ 130 µM) | 16.36 mm | 17.62 mm
16 | CC(=O)N(C1=NN(C(C)=O)C(c2cc3cccc(Cl)c3nc2Cl)S1)c1cc(F)ccc1F (stereo not given) | 64 µg/mL (≈ 129 µM) | 64 µg/mL (≈ 129 µM) | 64 µg/mL (≈ 129 µM) | 13.92 mm | 17.59 mm | 64 µg/mL (≈ 129 µM) | 16.45 mm | 12.99 mm
17 | CC(=O)N(C1=NN(C(C)=O)C(c2cc3cccc(Cl)c3nc2Cl)S1)c1ccc(C)cc1 (stereo not given) | 64 µg/mL (≈ 135 µM) | 64 µg/mL (≈ 135 µM) | 64 µg/mL (≈ 135 µM) | 17.09 mm | 16.88 mm | 64 µg/mL (≈ 135 µM) | 18.11 mm | 15.67 mm
18 | CC(=O)NC1=NN(C(C)=O)C(c2cc3ccccc3nc2Cl)S1 (stereo not given) | 64 µg/mL (≈ 183 µM) | 64 µg/mL (≈ 183 µM) | 64 µg/mL (≈ 183 µM) | 16.97 mm | 13.42 mm | 64 µg/mL (≈ 183 µM) | 17.76 mm | 15.67 mm
19 | NC(=S)N/N=C/c1cc2cccc(Cl)c2nc1Cl | 128 µg/mL (≈ 428 µM) | 128 µg/mL (≈ 428 µM) | 64 µg/mL (≈ 214 µM) | 19.58 mm | 16.66 mm | 64 µg/mL (≈ 214 µM) | 15.8 mm | 21.13 mm
20 | S=C(N/N=C/c1cc2cccc(Cl)c2nc1Cl)NC1CCCC1 | 128 µg/mL (≈ 348 µM) | 256 µg/mL (≈ 697 µM) | 256 µg/mL (≈ 697 µM) | 13.15 mm | 15.17 mm | 128 µg/mL (≈ 348 µM) | 17.18 mm | 17.68 mm
21 | S=C(N/N=C/c1cc2cccc(Cl)c2nc1Cl)NC1CCCCC1 | 256 µg/mL (≈ 671 µM) | 256 µg/mL (≈ 671 µM) | 128 µg/mL (≈ 336 µM) | 13.73 mm | 15.72 mm | 64 µg/mL (≈ 168 µM) | 15.23 mm | 17.23 mm
22 | Cc1ccccc1NC(=S)N/N=C/c1cc2cccc(Cl)c2nc1Cl | 32 µg/mL (≈ 82.2 µM) | 64 µg/mL (≈ 164 µM) | 64 µg/mL (≈ 164 µM) | 10.26 mm | 10.53 mm | 32 µg/mL (≈ 82.2 µM) | 13.47 mm | 18.9 mm
23 | Fc1ccc(F)c(NC(=S)N/N=C/c2cc3cccc(Cl)c3nc2Cl)c1 | 64 µg/mL (≈ 156 µM) | 64 µg/mL (≈ 156 µM) | 32 µg/mL (≈ 77.8 µM) | 15.92 mm | 14.92 mm | 64 µg/mL (≈ 156 µM) | 13.75 mm | 12.15 mm
24 | Cc1ccc(NC(=S)N/N=C/c2cc3cccc(Cl)c3nc2Cl)cc1 | 32 µg/mL (≈ 82.2 µM) | 64 µg/mL (≈ 164 µM) | 32 µg/mL (≈ 82.2 µM) | 15.76 mm | 17.55 mm | 64 µg/mL (≈ 164 µM) | 15.88 mm | 15.01 mm
25 | O=[N+]([O-])c1ccc(NC(=S)N/N=C/c2cc3cccc(Cl)c3nc2Cl)cc1 | 64 µg/mL (≈ 152 µM) | 256 µg/mL (≈ 609 µM) | 64 µg/mL (≈ 152 µM) | 15.26 mm | 15.99 mm | 32 µg/mL (≈ 76.1 µM) |  | 19.7 mm
26 | NC(=S)N/N=C/c1cc2ccccc2nc1Cl | 128 µg/mL (≈ 483 µM) | 256 µg/mL (≈ 967 µM) | 64 µg/mL (≈ 242 µM) | 16.97 mm | 12.42 mm | 128 µg/mL (≈ 483 µM) | 17.76 mm | 11.67 mm
27 | S=C(N/N=C/c1cc2ccccc2nc1Cl)NC1CCCC1 | 128 µg/mL (≈ 385 µM) | 128 µg/mL (≈ 385 µM) | 128 µg/mL (≈ 385 µM) | 21.07 mm | 22.58 mm | 64 µg/mL (≈ 192 µM) | 21.12 mm | 19.52 mm
28 | S=C(N/N=C/c1cc2ccccc2nc1Cl)NC1CCCCC1 | 128 µg/mL (≈ 369 µM) | 128 µg/mL (≈ 369 µM) | 256 µg/mL (≈ 738 µM) | 12.38 mm | 15.93 mm | 256 µg/mL (≈ 738 µM) | 17.68 mm | 12.37 mm
29 | S=C(N/N=C/c1cc2ccccc2nc1Cl)NC1CCCCCCC1 | 128 µg/mL (≈ 341 µM) | 256 µg/mL (≈ 683 µM) | 128 µg/mL (≈ 341 µM) | 13.67 mm | 19.73 mm | 256 µg/mL (≈ 683 µM) | 13.23 mm | 9.9 mm
30 | Cc1ccccc1NC(=S)N/N=C/c1cc2ccccc2nc1Cl | 64 µg/mL (≈ 180 µM) | 32 µg/mL (≈ 90.2 µM) | 64 µg/mL (≈ 180 µM) | 16.48 mm | 14.73 mm | 256 µg/mL (≈ 721 µM) | 18.84 mm | 
